Laboratory results from ChEMBL document CHEMBL3763022, “Potent dual inhibitors of Plasmodium falciparum M1 and M17 aminopeptidases through optimization of S1 pocket interactions” (Eur J Med Chem, 2016).

Assays:
[1] = Inhibition of recombinant Plasmodium falciparum M1 aminopeptidase using H-Leu-NHMec as substrate preincubated for 10 mins followed by addition of substrate by spectrofluorimetric analysis
Method in brief: (§1)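 E. coli-expressed enzymes, purified by Ni-NTA and size exclusion. Preincubation 10 min at 37°C with inhibitor: M1 in 100 mM Tris pH 8.0; M17 in 50 mM Tris pH 8.0, 2 mM CoCl2. Substrate H-Leu-NHMec kept below Km. Fluorescence ex 355/em 460 nm followed to steady-state velocity. Inhibitor range 500pM–500 μM. Ki from Dixon plots (1/V vs [I]).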

[2] = Inhibition of recombinant Plasmodium falciparum M17 aminopeptidase using H-Leu-NHMec as substrate preincubated for 10 mins followed by addition of substrate by spectrofluorimetric analysis; method in brief: as §1
Plasmodium falciparum [3] = assay: Antiparasitic activity against Plasmodium falciparum Dd2 assessed as growth inhibition after 72 hrs by DAPI staining-based confocal image analysis; assay type: functional, organism-based; settings: Dd2, 72 h
Method in brief: (§2)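 Sorbitol-synchronised ring-stage parasites in human O+ erythrocytes at 2% parasitaemia, 0.3% haematocrit, incubated 72 h at 37 °C (5% CO2) with three-step log serial dilutions from 20 μM top, 0.4% DMSO final. Staining with DAPI/saponin/Triton X/EDTA in PBS, confocal imaging, parasite count.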

Plasmodium falciparum [4] = assay: Antiparasitic activity against Plasmodium falciparum 3D7 assessed as growth inhibition after 72 hrs by DAPI staining-based confocal image analysis; assay type: functional, organism-based; settings: 3D7, 72 h; method in brief: as §2
HEK293 = assay: Cytotoxicity against HEK293 cells assessed as cell viability after 72 hrs by resazurin assay; assay type: cell-based; settings: human, hek293, 72 h
Method in brief: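 HEK293 cells in DMEM with 10% FCS, seeded at 2000 cells/well and left to adhere overnight. Compound dose response with top final 40 μM, 0.4% DMSO. Exposure 72 h at 37 °C, 5% CO2. Medium then replaced by 44 μM resazurin in serum-free DMEM for 4-6 h. Fluorescence read at ex/em 530/595 nm.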

Plasmodium falciparum [5] = assay: Antiparasitic activity against chloroquine/quinine/pyrimethamine/sulfadoxine/NITD609-resistant Plasmodium falciparum Dd2 clone 2 assessed as growth inhibition after 72 hrs by DAPI staining-based confocal image analysis; assay type: functional, organism-based; settings: Dd2, 72 h; method in brief: as §2

SMILES | Ki [1] [µM] | Ki [2] [µM] | IC50 (Plasmodium falciparum [3]) [µM] | IC50 (Plasmodium falciparum [4]) [µM] | Activity (HEK293) | IC50 (Plasmodium falciparum [5]) [µM]
CC(C)(C)OC(=O)NC(C(=O)NO)c1ccc(-c2ccncc2)cc1 (configuration not stated) | 0.91 | 0.54 | – | – | – | –
CC(C)(C)OC(=O)NC(C(=O)NO)c1ccc(-c2cccc(F)c2)cc1 (configuration not stated) | 0.95 | 0.13 | – | – | – | –
CC(C)(C)C(=O)NC(C(=O)NO)c1ccc(-c2cccc(F)c2)cc1 (configuration not stated) | 0.55 | 0.0062 | 0.226 | 0.162 | Non-toxic | 0.316
Cn1cc(-c2ccc(CC(NC(=O)C(C)(C)C)C(=O)NO)cc2)cn1 (configuration not stated) | 39 | 0.74 | – | – | – | –
Cn1cc(-c2ccc(C(NC(=O)C(C)(C)C)C(=O)NO)cc2)cn1 (configuration not stated) | 11 | 0.0072 | – | – | – | –
CC(C)(C)C(=O)NC(C(=O)NO)c1ccc(Br)cc1 (configuration not stated) | 0.065 | 0.041 | 0.194 | 0.169 | Non-toxic | 0.163
CC(C)(C)OC(=O)NC(C(=O)NO)c1ccc(F)cc1 (configuration not stated) | 5.3 | 1.7 | – | – | – | –
CC(C)(C)C(=O)NC(C(=O)NO)c1ccc(-c2ccsc2)cc1 (configuration not stated) | 0.64 | 0.0091 | 0.11 | 0.103 | Non-toxic | 0.1
CC(C)(C)C(=O)NC(C(=O)NO)c1ccc(-c2cc(F)cc(F)c2)cc1 (configuration not stated) | 0.58 | 0.092 | 0.239 | 0.144 | Non-toxic | 0.232
CC(C)(C)OC(=O)NC(Cc1ccc(F)cc1)C(=O)NO (configuration not stated) | 18 | 2.8 | – | – | – | –
CC(C)(C)C(=O)NC(Cc1ccc(Br)cc1)C(=O)NO (configuration not stated) | 87 | 0.42 | – | – | – | –
CC(C)(C)C(=O)NC(Cc1ccc(F)cc1)C(=O)NO (configuration not stated) | 63 | 0.037 | – | – | – | –
CC(C)(C)OC(=O)NC(C(=O)NO)c1ccc(-c2ccccc2C(F)(F)F)cc1 (configuration not stated) | 0.75 | 0.12 | – | – | – | –
CC(C)(C)OC(=O)NC(C(=O)NO)c1ccc(-c2ccccc2)cc1 (configuration not stated) | 37 | 0.055 | – | – | – | –
Cn1cc(-c2ccc(CC(NC(=O)OC(C)(C)C)C(=O)NO)cc2)cn1 (configuration not stated) | 120 | 14 | – | – | – | –
CC(C)(C)OC(=O)NC(C(=O)NO)c1ccc(-c2ccccc2F)cc1 (configuration not stated) | 0.95 | 0.041 | – | 0.633 | Non-toxic | –
CC(C)(C)OC(=O)NC(C(=O)NO)c1ccc(-c2cccnc2)cc1 (configuration not stated) | 1.1 | 0.22 | – | – | – | –
CC(C)(C)OC(=O)NC(Cc1ccc(Br)cc1)C(=O)NO (configuration not stated) | 39 | 7.7 | – | – | – | –
CC(C)(C)OC(=O)NC(Cc1ccc(-c2ccccc2)cc1)C(=O)NO (configuration not stated) | > 500 | 5.2 | – | – | – | –
CC(C)(C)OC(=O)NC(C(=O)NO)c1ccc(-c2ccc(F)cc2)cc1 (configuration not stated) | 100 | 0.074 | – | – | – | –
CC(C)(C)OC(=O)NC(C(=O)NO)c1ccc(-c2cccc(/C(N)=N\O)c2)cc1 (configuration not stated) | 1.1 | 0.14 | – | 0.679 | Non-toxic | –
